Published values collected from several papers.
Compare with care: the assays were run in different laboratories.
Target: Insulin receptor-related protein (INSRR, Homo sapiens, UniProt P14616)

CCS(=O)(=O)c1cc2cc(C[C@@](O)(CC(C)(C)c3ccc(F)cc3C(N)=O)C(F)(F)F)[nH]c2cn1  remaining binding (cell-free assay, competition with immobilised ligand; 1 µM): 64%
COc1cc(Cl)c(C(=O)N[C@@H](CN[C@H]2CC[C@@H](N)CC2)Cc2ccc(C#N)cc2)cc1-c1ccc(CN[C@H](C)c2ccc(C)cc2)o1  remaining activity (enzyme activity, inhibitor; 1 µM): 98%
Cc1cc(NC(=O)c2cccc(S(F)(F)(F)(F)F)c2)cc(-n2ccn3nc(-c4cccnc4)cc23)c1  remaining binding (cell-free assay, competition with immobilised ligand; 1 µM): 100%
CCN(CC)CCNC(=O)c1c(C)[nH]c(/C=C2\C(=O)Nc3ccc(F)cc32)c1C  inhibition (enzyme activity, inhibitor; 10 µM): 78%
COc1cc2ncnc(Nc3ccc(Oc4ccccc4)cc3C)c2cc1OC  inhibition (enzyme activity, inhibitor; 1 µM): 3%
CCCOc1ccc(OC)c(F)c1C(=O)c1ccc(C(=O)N[C@@H]2CNC[C@H]2NC(=O)c2ccc3[nH]ncc3c2)cc1  remaining activity (enzyme activity, inhibitor; 10 µM): 87%
Cc1sc(C(=O)NC2COC2)cc1-n1cc(NC(=O)Nc2c(F)cccc2Cl)cn1  remaining activity (enzyme activity, inhibitor; 10 µM): 71.9%
Cc1ccc(Nc2nccc(N(C)c3ccc4c(C)n(C)nc4c3)n2)cc1S(N)(=O)=O  inhibition (enzyme activity, inhibitor; 10 µM): 41%
O=C1Nc2ccc(Cl)cc2C1=Cc1cc(Cl)c(O)c(Cl)c1  remaining signal (cell-free assay; 0.5 µM): 100%
Cc1ccc(C(=O)NCc2ccsc2)cc1C#Cc1cn(C(C)C)c2ncnc(N)c12  activity vs control (enzyme activity, inhibitor; 1 µM): 105%
CC(=O)N1CCC(c2ccc(C(=O)NC(=N)N)cc2C(F)(F)F)CC1  remaining binding (cell-free assay, competition with immobilised ligand; 1 µM): 100%
CC(C)(C)c1nc2c(s1)c1nc(N)ncc1c1ccc(NS(=O)(=O)c3c(F)cccc3F)c(F)c12  remaining activity (enzyme activity, inhibitor, radiometric; 1 µM): 107%
Cc1cnc(NC2CCOCC2)nc1-n1cnc(C(=O)NC(CN)c2cc(F)cc(Cl)c2)c1 (stereo not shown)  remaining activity (enzyme activity, inhibitor, radiometric; 1 µM): 70%
CC(=O)c1c(NS(C)(=O)=O)c2cc(-c3ccc(Cl)cc3)c(-c3ccc(Cl)cc3Cl)nc2n(C)c1=O  remaining binding (cell-free assay, competition with immobilised ligand; 1 µM): 93%
Nc1nc(Nc2ccccc2)sc1C(=O)c1c(F)cccc1F  remaining activity (enzyme activity, inhibitor; 10 µM): 24%
CCCS(=O)(=O)Nc1ccc(F)c(C(=O)c2c[nH]c3ncc(-c4ccc(Cl)cc4)cc23)c1F  inhibition (enzyme activity, inhibitor; 1 µM): < 10%
Cc1nc(Cc2cccc(C(F)(F)F)c2)sc1-c1ccc(C(N)=O)nc1  remaining binding (cell-free assay, competition with immobilised ligand; 1 µM): 100%
CNC(=O)c1cc(Oc2ccc(NC(=O)Nc3ccc(Cl)c(C(F)(F)F)c3)cc2)ccn1  inhibition (enzyme activity, inhibitor; 0.3 µM): -25%
COc1cc2nccc(Oc3ccc(NC(=O)c4c5n(n(-c6ccc(F)cc6)c4=O)CCCC5)cc3)c2cc1OC  inhibition (enzyme activity, inhibitor; 0.1 µM): 5%
COc1cc(Nc2cnc(C#N)c(O[C@H](C)CN(C)C)n2)ncc1-c1cnn(C)c1  remaining activity (enzyme activity, inhibitor, radiometric; 1 µM): 103%
N#CCCc1ccc2c(c1)-c1[nH]c3ccc([N+](=O)[O-])cc3c1CC(=O)N2  remaining signal (cell-free assay; 0.5 µM): 99.2%
CN(C)CC#Cc1ccc(OCCCc2sc(N3CCc4cccc(C(=O)Nc5nc6ccccc6s5)c4C3)nc2C(=O)O)c(F)c1  remaining binding (cell-free assay, competition with immobilised ligand; 1 µM): 90%
CC(C)(C)C(=O)c1sc(NC2CCCCC2)nc1N  remaining activity (enzyme activity, inhibitor; 10 µM): 93%
CC(C)(O)[C@H]1CC[C@H](Nc2ccc3ncc(-c4cccc(C(F)(F)F)c4)n3n2)CC1  remaining activity (enzyme activity, inhibitor; 1 µM): 77%
CN(C)c1ncnc(-c2ccc3nc(Nc4cc(CN5CCN(C(=O)CC(F)(F)F)CC5)ccn4)[nH]c3c2)c1Cl  remaining binding (cell-free assay, competition with immobilised ligand; 1 µM): 95%
FC(F)c1nc2ccccc2n1-c1nc(N2CCOCC2)nc(N2CCOCC2)n1  remaining activity (enzyme activity, inhibitor; 10 µM): 88%
O=C(N[C@H]1CCCCC/C=C\C2C[C@@]2(C(=O)O)NC(=O)[C@@H]2C[C@@H](Oc3ccncc3)CN2C1=O)OC1CCCC1 (stereo partly shown)  remaining binding (binding, competition with immobilised ligand; 1 µM): 100%
Cc1cc(NC(=O)c2cccc3cc(-c4cccc5[nH]nc(N)c45)ccc23)ccc1F  activity vs control (enzyme activity, inhibitor; 0.1 µM): 106%
